Assay results reported in ChEMBL document CHEMBL1275429, “Pharmacodynamic characterization of ceftobiprole in experimental pneumonia caused by phenotypically diverse Staphylococcus aureus strains” (Antimicrob Agents Chemother, 2008).
≈ marks a conversion by molar mass, not a printed value.

What was measured:
[1] = AUC (0 to infinity) in neutropenic BALB/cAnNCr mouse infected with Staphylococcus aureus at 10 mg/kg, sc administered as single dose after 6 hrs of infection; type: ADME, organism-based; parameters: time infinity, dose 10 mg/kg, route subcutaneous; conditions: plasma
Summary of the method: (§1)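 Neutropenic female mice (cyclophosphamide i.p. 250 mg/kg day −4, 100 mg/kg day −1) with HA-MRSA 56 pneumonia (oral inoculum, 10^7 CFU/ml in 3% mucin). Single s.c. dose in sterile water. Plasma by intracardiac puncture at 0.25–4 h, six mice per time point, stabilized with citric acid. Assayed by validated HPLC (LOQ 0.01 µg/ml). Parameters from one-compartment analysis.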

[2] = fT>MIC required for 50% inhibition of methicillin-susceptible Staphylococcus aureus 29213 infection in neutropenic BALB/cAnNCr mouse; type: functional
[3] = fT>MIC required for stasis inhibition of community acquired methicillin-resistant Staphylococcus aureus 144 infection in neutropenic BALB/cAnNCr mouse; type: functional
Summary of the method: (§2)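 Same neutropenic murine pneumonia model, with 24-h lung log10 CFU change (5 mice per group; 1–25 mg/kg s.c., 1–5 times daily). […] ED50, ED80 and stasis exposures were taken from a sigmoid Emax fit for each isolate.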

[4] = fT>MIC required for 50% inhibition of Staphylococcus aureus infection in neutropenic BALB/cAnNCr mouse; type: functional
[5] = fT>MIC required for stasis inhibition of hospital acquired methicillin-resistant Staphylococcus aureus 149 infection in neutropenic BALB/cAnNCr mouse; type: functional; summary of the method: as §2
[6] = fT>MIC required for 50% inhibition of hospital acquired Staphylococcus aureus 152 infection in neutropenic BALB/cAnNCr mouse; type: functional
[7] = fCmax/MIC in neutropenic BALB/cAnNCr mouse plasma infected with Staphylococcus aureus at 1 to 25 mg/kg, sc administered 1 to 5 times/day after 24 hrs by HPLC; type: functional; conditions: route subcutaneous
Summary of the method: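 Exposure indices used free plasma drug, correcting with 19% mouse protein binding supplied by the sponsor. The regimens were s.c. 1–25 mg/kg given 1–5 times daily for 24 h to neutropenic mice with S. aureus pneumonia. MICs were determined in triplicate by CLSI broth microdilution. PK came from the single-dose HPLC study.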

[8] = fT>MIC required for 80% inhibition of community acquired methicillin-resistant Staphylococcus aureus 144 infection in neutropenic BALB/cAnNCr mouse; type: functional; summary of the method: as §2
[9] = Elimination half life in neutropenic BALB/cAnNCr mouse infected with Staphylococcus aureus at 10 mg/kg, sc administered as single dose after 6 hrs of infection; type: ADME, organism-based; parameters: dose 10 mg/kg, route subcutaneous; conditions: in vivo; summary of the method: as §1
[10] = Tmax in neutropenic BALB/cAnNCr mouse infected with Staphylococcus aureus at 2.5 mg/kg, sc administered as single dose after 6 hrs of infection; type: ADME, organism-based; parameters: dose 2.5 mg/kg, route subcutaneous; conditions: in vivo
Summary of the method: (§3)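 Female BALB/cAnNCr mice (7-9 weeks, 15-22 g) made neutropenic with cyclophosphamide, 250 mg/kg i.p. on day -4 and 100 mg/kg i.p. on day -1. Infected by oral aspiration of HA-MRSA 56 (10^7 CFU/ml in 3% mucin/saline). Single s.c. dose in sterile water given 6 h post-challenge. Plasma (EDTA, citric acid-stabilized) taken at 0.25-4 h, six mice per time point. Assayed by validated HPLC (LOQ 0.01 µg/ml); one-compartment analysis.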

Staphylococcus aureus [11] = assay: Antimicrobial activity against methicillin-susceptible Staphylococcus aureus ATCC 25923 by broth microdilution method; type: functional
Summary of the method: (§4)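 Broth microdilution run in triplicate following CLSI guidelines. Isolates were stored at –80°C in double-strength skim milk and subcultured twice on Trypticase soy agar with 5% sheep blood before testing.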

[12] = AUC (0 to infinity) in neutropenic BALB/cAnNCr mouse infected with Staphylococcus aureus at 1 mg/kg, sc administered as single dose after 6 hrs of infection; type: ADME, organism-based; parameters: time infinity, dose 1 mg/kg, route subcutaneous; conditions: plasma; summary of the method: as §1
[13] = fT>MIC required for 80% inhibition of community acquired methicillin-resistant Staphylococcus aureus 146 infection in neutropenic BALB/cAnNCr mouse; type: functional; summary of the method: as §2
[14] = fCmax/MIC required for 80% inhibition of Staphylococcus aureus infection in neutropenic BALB/cAnNCr mouse; type: functional
Mus musculus [15] = assay: Volume of distribution in neutropenic BALB/cAnNCr mouse infected with Staphylococcus aureus at 2.5 mg/kg, sc administered as single dose after 6 hrs of infection; type: ADME, organism-based; parameters: dose 2.5 mg/kg, route subcutaneous; conditions: in vivo; summary of the method: as §3
[16] = Elimination half life in neutropenic BALB/cAnNCr mouse infected with Staphylococcus aureus at 2.5 mg/kg, sc administered as single dose after 6 hrs of infection; type: ADME, organism-based; parameters: dose 2.5 mg/kg, route subcutaneous; conditions: in vivo; summary of the method: as §3
[17] = Tmax in neutropenic BALB/cAnNCr mouse infected with Staphylococcus aureus at 25 mg/kg, sc administered as single dose after 6 hrs of infection; type: ADME, organism-based; parameters: dose 25 mg/kg, route subcutaneous; conditions: in vivo; summary of the method: as §1
[18] = fT>MIC required for stasis inhibition of hospital acquired methicillin-resistant Staphylococcus aureus 56 infection in neutropenic BALB/cAnNCr mouse; type: functional; summary of the method: as §2
[19] = fT>MIC required for 80% inhibition of Staphylococcus aureus infection in neutropenic BALB/cAnNCr mouse; type: functional
Staphylococcus aureus [20] = assay: Antimicrobial activity against community acquired methicillin-resistant Staphylococcus aureus 144 by broth microdilution method; type: functional; summary of the method: as §4
Staphylococcus aureus [21] = assay: Antimicrobial activity against community acquired methicillin-resistant Staphylococcus aureus 147 by broth microdilution method; type: functional; summary of the method: as §4
Staphylococcus aureus [22] = assay: Antimicrobial activity against hospital acquired methicillin-resistant Staphylococcus aureus 149 infected in BALB/cAnNCr mouse assessed as decrease in bacterial density in lungs at 1 to 25 mg/kg, sc administered as 1 to 5 times/day after 24 hrs […] relative to control; type: functional; conditions: route subcutaneous
Summary of the method: (§5)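 Female BALB/cAnNCr mice (7–9 weeks) were made neutropenic with cyclophosphamide i.p. at 250 mg/kg on day −4 and 100 mg/kg on day −1. Under isoflurane, mice received an oral inoculum in 3% mucin/saline, with nostrils blocked until aspiration. Drug (1–25 mg/kg s.c., once to five times daily, water vehicle) or sham started 6 h post-inoculation. Lungs were harvested at 24 h, homogenized and plated on blood and Columbia agar at 35°C. Mean log10 CFU/ml was compared with the 0-h untreated baseline; 5 mice per group.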

Mus musculus [23] = assay: Volume of distribution in neutropenic BALB/cAnNCr mouse infected with Staphylococcus aureus at 25 mg/kg, sc administered as single dose after 6 hrs of infection; type: ADME, organism-based; parameters: dose 25 mg/kg, route subcutaneous; conditions: in vivo; summary of the method: as §1
[24] = fAUC/MIC required for 80% inhibition of Staphylococcus aureus infection in neutropenic BALB/cAnNCr mouse; type: functional
Staphylococcus aureus [25] = assay: Antimicrobial activity against hospital acquired methicillin-resistant Staphylococcus aureus 152 by broth microdilution method; type: functional; summary of the method: as §4
Staphylococcus aureus [26] = assay: Antimicrobial activity against hospital acquired methicillin-resistant Staphylococcus aureus 149 by broth microdilution method; type: functional; summary of the method: as §4
[27] = Elimination half life in neutropenic BALB/cAnNCr mouse infected with Staphylococcus aureus at 1 mg/kg, sc administered as single dose after 6 hrs of infection; type: ADME, organism-based; parameters: dose 1 mg/kg, route subcutaneous; conditions: in vivo; summary of the method: as §1
[28] = fAUC/MIC required for 50% inhibition of Staphylococcus aureus infection in neutropenic BALB/cAnNCr mouse; type: functional
Staphylococcus aureus [29] = assay: Antimicrobial activity against community acquired methicillin-resistant Staphylococcus aureus 144 infected in BALB/cAnNCr mouse assessed as decrease in bacterial density in lungs at 1 to 25 mg/kg, sc administered as 1 to 5 times/day after 24 hrs […] relative to control; type: functional; conditions: route subcutaneous; summary of the method: as §5

Which AUC(0-inf) [1] does the source give for `Nc1nc(/C(=N/O)C(=O)N[C@@H]2C(=O)N3C(C(=O)O)=C(/C=C4\CCN([C@@H]5CCNC5)C4=O)CS[C@H]23)ns1` [CEFTOBIPROLE] here?
The AUC(0-inf) was 15800 ng·h/mL.

And the “fT>MIC” value [2]?
Its value is 14.8%.

And the “fT>MIC” value [3]?
The value was 13.6%.

And the “fT>MIC” value [4]?
Its value is 12%.

What about the “fT>MIC” value [5] of the same molecule?
The value was 6.6%.

And the “fT>MIC” value [6]?
Its value is 14%.

What about the fCmax/MIC [7] of the same molecule?
The fCmax/MIC was 1.

And the “fT>MIC” value [8]?
The value was 14.3%.

What about the half-life [9] of the same molecule?
The half-life was 25.2 min.

What about the Tmax [10] of the same molecule?
Its Tmax is 24.6 min.

What about the MIC (Staphylococcus aureus [11]) of the same molecule?
The MIC was 0.25 µg/mL (≈ 0.468 µM).

And the AUC(0-inf) [12]?
The AUC(0-inf) was 1840 ng·h/mL.

And the “fT>MIC” value [13]?
Its value is 6%.

And the fCmax/MIC [14]?
The fCmax/MIC was 2.

And the Vd (Mus musculus [15])?
Its Vd is 0.63 L/kg.

And the half-life [16]?
The half-life was 27 min.

What about the Tmax [17] of the same molecule?
The Tmax was 28.2 min.

And the “fT>MIC” value [18]?
The value was 13.1%.

What about the “fT>MIC” value [19] of the same molecule?
The value was 17%.

What about the MIC (Staphylococcus aureus [20]) of the same molecule?
The MIC was 1 µg/mL (≈ 1.87 µM).

What about the MIC (Staphylococcus aureus [21]) of the same molecule?
The MIC was 1 µg/mL (≈ 1.87 µM).

And the log10cfu (Staphylococcus aureus [22])?
Its log10cfu is 4.1.

And the Vd (Mus musculus [23])?
The Vd was 0.41 L/kg.

What about the fAUC/MIC [24] of the same molecule?
The fAUC/MIC was 3.

And the MIC (Staphylococcus aureus [25])?
The MIC was 0.5 µg/mL (≈ 0.935 µM).

What about the MIC (Staphylococcus aureus [26]) of the same molecule?
The MIC was 1 µg/mL (≈ 1.87 µM).

And the half-life [27]?
The half-life was 15 min.

And the fAUC/MIC [28]?
The fAUC/MIC was 3.

What about the log10cfu (Staphylococcus aureus [29]) of the same molecule?
Its log10cfu is 2.9.
